This is a sample that favours compounds with a hit; in the whole collection about 2.7% have one here.
PP1 counter: PP1-alpha phosphatase inhibitors, primary screen, counter-screen for PP5 inhibitor project, biochemical, fluorescence, OMFP substrate, single point | Serine/threonine-protein phosphatase PP1-alpha catalytic subunit (Homo sapiens), P62136 | purified PP1alpha | inhibition, % at 6.7 µM | 320,000 tested, 0.9% active | AID 2235, 2010;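 active means inhibition above the mean inhibition of all tested compounds plus 3 SD, computed separately for each screening campaign, cut at about 15% in these data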
NadD inh: inhibitors of S. aureus NadD, primary screen, biochemical, colorimetric, uHTS. purified NadD enzyme, colorimetric absorbance read-out. 360,000 tested, 0.78% active. inhibition, % at 20 µM; in the data active means inhibition above about 26%
Rpn11 block: Rpn11 (PSMD14) deubiquitinase inhibitors, primary screen, biochemical, fluorescence polarization, uHTS; 26S proteasome non-ATPase regulatory subunit 14 (Homo sapiens), O00487; human 26S proteasome, Ub4-pepOG fluorescence polarization; 20S core pre-blocked with epoxomicin; inhibition, % at 20 µM; 360,000 tested, 0.59% active;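 active means inhibition at 20 µM, scaled to each plate's controls, above about 33%, limit read from the data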
Target sequence (O00487 whole entry, looked up): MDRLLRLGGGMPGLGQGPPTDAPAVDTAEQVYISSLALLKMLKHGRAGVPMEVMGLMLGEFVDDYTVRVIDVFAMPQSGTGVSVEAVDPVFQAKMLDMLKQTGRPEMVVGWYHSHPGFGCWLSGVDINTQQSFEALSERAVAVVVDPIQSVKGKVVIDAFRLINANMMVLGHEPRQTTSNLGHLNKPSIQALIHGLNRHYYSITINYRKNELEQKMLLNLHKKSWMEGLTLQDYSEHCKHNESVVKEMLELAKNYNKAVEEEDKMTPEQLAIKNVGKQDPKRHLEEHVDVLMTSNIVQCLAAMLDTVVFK
HNF4A DNA FP: change in binding of human HNF4A to DNA, primary screen, biochemical, fluorescence polarization, FITC-DNA; 1 h; AID 1224865, 2016; activity change, % at 10 µM; Hepatocyte nuclear factor 4-alpha (Homo sapiens), P41235; 360,000 tested, 0.3% active; in the data active means activity change above about 30%, passing the limit was not always enough
TPT1 inhibitor: Candida albicans TPT1 enzyme inhibitors, primary screen, biochemical, fluorescence polarization | recombinant caTPT1, FP RNA substrate dephosphorylation | inhibition, % at 5 µM | 300,000 tested, 0.81% active;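 active means inhibition above the mean of all tested compounds plus 3 SD, set per screening campaign, cut at about 24% in these data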;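 further: plate controls were DMSO alone for no effect and ferristatin control at 100 nM for full effect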
CSN inh: inhibitors of CSN-mediated cullin deneddylation, primary screen, biochemical, fluorescence polarization, uHTS; COP9 signalosome complex subunit 5 (Homo sapiens), Q92905; Purified CSN, SCF-Nedd8-OG deneddylation; inhibition, % at 12.5 µM; 360,000 tested, 0.38% active; AID 651999, 2013;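 active means pattern-corrected inhibition above about 35%, with an unprinted fluorescence ratio check between 0.5 and 1.5, limit read from the data, passing the limit was not always enough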;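 further: 0% = enzyme with substrate and 100% = substrate without enzyme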
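Schedule: reaction 90 min, room temperature / Assay system: HEK293T-derived human Csn5 enzyme / Input: Csn5 at 0.24 nM final / Measure: inhibition of Csn5 cleavage, % / Control set: substrate-only high control, full reaction low control / Technique: fluorescence polarization of the substrate / Buffer or medium: Tris/NaCl/DTT buffer, pH 7.5 / Reagent: SCFSkp2-Nedd8OG substrate at 10 nM final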
caTPT1 confirm: Candida albicans TPT1 inhibitors, confirmation, biochemical, fluorescence polarization, triplicate. 2,400 tested, 74% active. recombinant caTPT1, RNase T1 coupled. inhibition, % at 5 µM. shares compounds with TPT1 inhibitor;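 active means inhibition above the primary screen limit, the mean inhibition of all tested compounds plus 3 SD, cut at about 25% in these data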
RNase T1 inh: RNase T1 inhibitors, counter-screen for TPT1 inhibitor project, biochemical, fluorescence polarization | RNase T1 cleavage, 1536-well | 2,400 tested, 83% active | inhibition, % at 5 µM | shares compounds with TPT1 inhibitor;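 active means inhibition above the solvent-only control well mean plus 3 SD, limit set per screening run, cut at about 23% in these data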;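 further: plate controls were DMSO wells with enzyme for no effect and wells without RNase T1 for full effect; inhibitors block cleavage so intact labeled substrate keeps polarization high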
Target sequence (P00651 whole entry, looked up): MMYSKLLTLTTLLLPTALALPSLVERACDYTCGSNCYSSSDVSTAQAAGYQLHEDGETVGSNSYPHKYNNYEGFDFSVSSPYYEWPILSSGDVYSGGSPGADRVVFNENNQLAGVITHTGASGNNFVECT
The depositor's hits bear a star; nt = not tested or not shown.

SMILES	PP1 counter	NadD inh	Rpn11 block	HNF4A DNA FP	TPT1 inhibitor	CSN inh	caTPT1 confirm	RNase T1 inh
C(=N\NC1=Nc2cccc3cccc1c23)/c1ccccc1	4.3	6.0	-75.5	26.0	26.3*	6.5	41.8*	57.7*
O=c1c2ccccc2nc(/C=C/c2cccnc2)n1Cc1ccccc1	nt	17.8	-31.6	-3.5	nt	2.6	nt	nt
CCOC(=O)Cn1c(COc2ccccc2OC)[n+](C)c2ccccc21	-7.8	-0.1	-1.4	2.8	-2.0	-2.9	nt	nt
COc1ccc(C#Cc2ccc3c(=O)c4ccccc4n(C)c3c2)cc1	-1.7	nt	nt	nt	-0.8	nt	nt	nt
CC(C)(O)C#Cc1ccc(N2C(c3ccsc3)=Cc3ccc(F)cc3C2c2c[nH]c3ccc(C#N)cc23)cc1 (centres undefined)	nt	14.9	nt	23.1	nt	5.7	nt	nt
CN(CC1CCCO1)S(=O)(=O)c1ccc(C(=O)Nc2ccccc2F)cc1 (centres undefined)	-2.0	1.4	-5.4	0.3	-0.6	3.5	nt	nt
O=C(COc1ccccc1[N+](=O)[O-])N/N=C/c1ccc(O)c([N+](=O)[O-])c1	-0.2	0.3	-4.9	-5.2	60.6*	0.8	8.8	11.7
CCCCCCNC(=O)C(C#N)c1nc2ccccc2nc1N1CCCC1 (centres undefined)	-1.7	-3.5	19.1	37.1	63.0*	40.3*	28.3*	32.9*
COC(=O)[C@]12CCCCC=C1N(Cc1cccc3ccccc13)C(=O)[C@H](CC(=O)NCc1ccc(C)o1)C2	nt	14.2	nt	-2.7	nt	-2.3	nt	nt
CCn1c2ccccc2c2cc(N)ccc21	8.0	18.3	nt	35.9	26.0*	36.1*	28.1*	40.2*
COc1cc(C(=O)NCC(c2cccs2)N2CCOCC2)ccc1OCc1ccccc1 (centres undefined)	nt	1.8	1.2	-1.3	nt	-6.5	nt	nt
N#Cc1cc(Sc2ccccn2)c([N+](=O)[O-])cc1C#N	-2.4	3.6	57.4*	22.6	38.3*	22.6	35.8*	45.1*
Cc1oc(-c2ccccc2Cl)nc1CN1CCCC1c1ccc(F)cc1 (centres undefined)	-2.6	1.9	10.4	7.4	3.5	2.7	nt	nt
Cc1sccc1C1C(C#N)=C(N)SC(N)=C1C#N	-2.1	nt	nt	nt	100.2*	nt	70.1*	84.5*
Cc1[nH]n2c(=O)c3c(nc2c1-c1ccccc1)CCC3	2.3	7.1	1.3	0.9	-0.8	2.0	nt	nt
COC/C=C/C1=CC2=CC(=O)C(C)(OC(=O)c3cnc4ccccc4n3)C(=O)C2=CN1CC1CC1 (centres undefined)	10.6	4.1	-6.9	-7.3	-2.0	0.7	nt	nt
Cc1ccc(C(=O)NN2C(=O)/C(=C/c3cccn3C)SC2=S)cc1	2.9	0.9	nt	87.7*	78.7*	21.5	95.7*	111.8*
CCN(CC)c1ccc(/C=C2/C(=O)ON=C2C)cc1	0.3	5.3	nt	9.0	116.8*	29.2	131.6*	133.7*
COc1ccc(C2CC(c3cccs3)=NN2c2ccc(C=O)cc2)cc1 (centres undefined)	2.3	nt	nt	nt	64.8*	nt	67.0*	72.4*
COCCCN=C1NN=C(c2cc(C)n(-c3ccccc3)c2C)CS1	8.7	5.4	8.6	0.9	4.2	5.7	nt	nt
CCOC(=O)c1c(/N=C/N(C)C)sc(/C=N/Nc2ccccc2)c1-c1ccc(Cl)cc1	-1.4	13.8	42.9*	26.4	40.2*	4.9	29.2*	43.3*

Source: PubChem BioAssay (several laboratories)
